Measurements published in ChEMBL document CHEMBL2434891, “Design, synthesis, and in vitro cancer cell growth inhibition evaluation and antimalarial testing of trioxanes installed in cyclic 2-enoate substructures” (Eur J Med Chem, 2013).

Columns and labels:
[1] = tested on: MKN-7; assay: Cytotoxicity against human MKN7 cells after 72 hrs by SRB assay; format: functional; conditions: MKN-7, 72 h
[2] = tested on: NCI-H23; assay: Cytotoxicity against human NCI-H23 cells after 72 hrs by SRB assay; format: functional; conditions: NCI-H23, 72 h
[3] = tested on: SF-295; assay: Cytotoxicity against human SF295 cells after 72 hrs by SRB assay; format: functional; conditions: SF-295, 72 h
[4] = tested on: DMS-114; assay: Cytotoxicity against human DMS114 cells after 72 hrs by SRB assay; format: functional; conditions: DMS-114, 72 h
[5] = tested on: MKN-28; assay: Cytotoxicity against human MKN28 cells after 72 hrs by SRB assay; format: functional; conditions: MKN-28, 72 h
[6] = tested on: SNB-78; assay: Cytotoxicity against human SNB78 cells after 72 hrs by SRB assay; format: functional; conditions: SNB-78, 72 h
[7] = tested on: A549; assay: Cytotoxicity against human A549 cells after 72 hrs by SRB assay; format: functional, cell-based; conditions: A549, 72 h
How it was run: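 Adherent cells grown at 37 °C and 5% CO2. Seeded at 1×10^4/well 24 h before dosing, then 72 h at 10–0.01 µg/mL final. Fixed with cold 50% TCA, stained with 0.4% SRB, dye extracted in 10 mM Tris, read at 540 nm.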

[8] = tested on: OVCAR-3; assay: Cytotoxicity against human OVCAR3 cells after 72 hrs by SRB assay; format: functional; conditions: OVCAR-3, 72 h
[9] = tested on: NCI-H460; assay: Cytotoxicity against human NCI-H460 cells after 72 hrs by SRB assay; format: functional; conditions: NCI-H460, 72 h
[10] = tested on: SF-539; assay: Cytotoxicity against human SF539 cells after 72 hrs by SRB assay; format: functional; conditions: SF-539, 72 h
[11] = tested on: U-251; assay: Cytotoxicity against human U251 cells after 72 hrs by SRB assay; format: functional; conditions: U-251, 72 h
[12] = tested on: DU-145; assay: Cytotoxicity against human DU145 cells after 72 hrs by SRB assay; format: functional; conditions: DU-145, 72 h
[13] = tested on: SF-268; assay: Cytotoxicity against human SF268 cells after 72 hrs by SRB assay; format: functional; conditions: SF-268, 72 h
[14] = tested on: DMS-273; assay: Cytotoxicity against human DMS273 cells after 72 hrs by SRB assay; format: functional; conditions: DMS-273, 72 h
[15] = tested on: HCT-15; assay: Cytotoxicity against human HCT15 cells after 72 hrs by SRB assay; format: functional; conditions: HCT-15, 72 h
[16] = tested on: OVCAR-8; assay: Cytotoxicity against human OVCAR8 cells after 72 hrs by SRB assay; format: functional; conditions: OVCAR-8, 72 h
[17] = tested on: OVCAR-4; assay: Cytotoxicity against human OVCAR4 cells after 72 hrs by SRB assay; format: functional; conditions: OVCAR-4, 72 h
[18] = tested on: MCF7; assay: Cytotoxicity against human MCF7 cells after 72 hrs by SRB assay; format: functional; conditions: MCF7, 72 h
[19] = Cytotoxicity against human MKN1 cells after 72 hrs by SRB assay; format: functional; conditions: MKN-1, 72 h
[20] = tested on: NCI-H226; assay: Cytotoxicity against human NCI-H226 cells after 72 hrs by SRB assay; format: functional; conditions: NCI-H226, 72 h
[21] = tested on: St-4; assay: Cytotoxicity against human St-4 cells after 72 hrs by SRB assay; format: functional; conditions: St-4, 72 h
[22] = tested on: MV4-11; assay: Antiproliferative activity against human MV4-11 cells after 72 hrs by MTT assay; format: functional, cell-based; conditions: MV4-11, 72 h
[23] = tested on: HCC 2998; assay: Cytotoxicity against human HCC2998 cells after 72 hrs by SRB assay; format: functional; conditions: HCC 2998, 72 h
[24] = Cytotoxicity against human RXF631L cells after 72 hrs by SRB assay; format: functional; conditions: RXF 631, 72 h
[25] = tested on: SK-OV-3; assay: Cytotoxicity against human SKOV3 cells after 72 hrs by SRB assay; format: functional; conditions: SK-OV-3, 72 h
[26] = tested on: OVCAR-5; assay: Cytotoxicity against human OVCAR5 cells after 72 hrs by SRB assay; format: functional; conditions: OVCAR-5, 72 h
[27] = tested on: KM12; assay: Cytotoxicity against human KM12 cells after 72 hrs by SRB assay; format: functional; conditions: KM12, 72 h
[28] = tested on: NCI-H522; assay: Cytotoxicity against human NCI-H522 cells after 72 hrs by SRB assay; format: functional; conditions: NCI-H522, 72 h
[29] = read-out: LC50 (the source's name)

For `COc1ccc(C2O[C@]34CC(c5cccc(OC)c5)OC(=O)C3=C[C@@]2(C)OO4)cc1` (some centres not stated), the TGI [1] was 14 µM, the GI50 ([1]; read-out: GI50) was 3.4 µM and the CC50 [1, 29] was 90 µM. The TGI [2] was 36 µM, the GI50 ([2]; read-out: GI50) was 17 µM and the CC50 [2, 29] was 79 µM. For the same compound, the TGI [3] was 33 µM, the GI50 ([3]; read-out: GI50) was 18 µM and the CC50 [3, 29] was 60 µM. The TGI [4] was 20 µM, the GI50 ([4]; read-out: GI50) was 4.4 µM and the CC50 [4, 29] was 95 µM. It also gave a TGI [5] of 36 µM, a GI50 ([5]; read-out: GI50) of 11 µM and a CC50 [5, 29] of 100 µM. The TGI [6] was 34 µM, the GI50 ([6]; read-out: GI50) was 13 µM and the CC50 [6, 29] was 90 µM. It also gave a TGI [7] of 37 µM, a GI50 ([7]; read-out: GI50) of 18 µM and a CC50 [7, 29] of 72 µM. It also gave a TGI [8] of 5.1 µM, a GI50 ([8]; read-out: GI50) of 2.4 µM and a CC50 [8, 29] of 13 µM. The TGI [9] was 41 µM, the GI50 ([9]; read-out: GI50) was 20 µM and the CC50 [9, 29] was 82 µM. The TGI [10] was 5.4 µM, the GI50 ([10]; read-out: GI50) was 2.8 µM and the CC50 [10, 29] was 14 µM. The TGI [11] was 33 µM, the GI50 ([11]; read-out: GI50) was 16 µM and the CC50 [11, 29] was 68 µM. It also gave a TGI [12] of 31 µM, a GI50 ([12]; read-out: GI50) of 16 µM and a CC50 [12, 29] of 57 µM. For the same compound, the TGI [13] was 36 µM, the GI50 ([13]; read-out: GI50) was 14 µM and the CC50 [13, 29] was 92 µM. The TGI [14] was 27 µM, the GI50 ([14]; read-out: GI50) was 10 µM and the CC50 [14, 29] was 74 µM. It also gave a TGI [15] of 17 µM, a GI50 ([15]; read-out: GI50) of 3.7 µM and a CC50 [15, 29] of 100 µM. It also gave a TGI [16] of 38 µM, a GI50 ([16]; read-out: GI50) of 9.4 µM and a CC50 [16, 29] of 100 µM. The TGI [17] was 11 µM, the GI50 ([17]; read-out: GI50) was 1.5 µM and the CC50 [17, 29] was 42 µM. For the same compound, the TGI [18] was 29 µM, the GI50 ([18]; read-out: GI50) was 10 µM and the CC50 [18, 29] was 87 µM. It also gave a TGI [19] of 4.4 µM, a GI50 ([19]; read-out: GI50) of 2.1 µM and a CC50 [19, 29] of 9.1 µM. The TGI [20] was 40 µM, the GI50 ([20]; read-out: GI50) was 18 µM and the CC50 [20, 29] was 92 µM. The TGI [21] was 45 µM, the GI50 ([21]; read-out: GI50) was 18 µM and the CC50 [21, 29] was 100 µM. It also gave an IC50 [22] of 4.68 µM, a TGI [23] of 22 µM and a GI50 ([23]; read-out: GI50) of 6.3 µM. It also gave a CC50 [23, 29] of 62 µM, a TGI [24] of 31 µM and a GI50 ([24]; read-out: GI50) of 17 µM. For the same compound, the CC50 [24, 29] was 59 µM, the TGI [25] was 33 µM and the GI50 ([25]; read-out: GI50) was 1.9 µM. For the same compound, the CC50 [25, 29] was 58 µM, the TGI [26] was 7.4 µM and the GI50 ([26]; read-out: GI50) was 2.8 µM. For the same compound, the CC50 [26, 29] was 27 µM, the TGI [27] was 39 µM and the GI50 ([27]; read-out: GI50) was 18 µM. For the same compound, the CC50 [27, 29] was 85 µM, the TGI [28] was 5 µM and the GI50 ([28]; read-out: GI50) was 2 µM. For the same compound, the CC50 [28, 29] was 22 µM.
